Consider 26 compounds from paper PMC3254186 (Frontiers in Pharmacology, 2011).

Counter-ions that a name gives are not always drawn.

One test deals with T1, Kir1.1 (S44D) (Rattus norvegicus, UniProt P35560, S44D).
T1 sequence (P35560 1-391 S44D): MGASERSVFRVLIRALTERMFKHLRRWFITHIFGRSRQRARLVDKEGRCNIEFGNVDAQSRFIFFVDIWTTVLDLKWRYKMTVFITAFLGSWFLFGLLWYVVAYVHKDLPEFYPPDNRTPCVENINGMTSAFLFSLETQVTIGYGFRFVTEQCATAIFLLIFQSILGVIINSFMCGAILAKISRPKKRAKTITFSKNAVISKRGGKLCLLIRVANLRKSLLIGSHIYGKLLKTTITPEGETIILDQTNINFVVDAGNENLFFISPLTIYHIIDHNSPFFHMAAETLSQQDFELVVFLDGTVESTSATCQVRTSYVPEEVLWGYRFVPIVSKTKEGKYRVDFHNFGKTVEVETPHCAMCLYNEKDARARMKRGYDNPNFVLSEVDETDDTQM
In words: Tl+ flux assay, tetracycline-inducible Kir1.1-S44D T-REx-HEK-293 cells. The following applies: IC50 Kir1.1, Tl+ flux, mean ± SEM (n = 3). The test is classed as cell-based. Put shortly: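 Monoclonal C1 T-REx-HEK-293 Kir1.1-S44D cells were grown in DMEM with 10% FBS, penicillin/streptomycin, 5 μg/mL blasticidin S and 250 μg/mL hygromycin. Channel expression was induced overnight with tetracycline. Cells were loaded with FluoZin-2 and pre-treated with test compound from 1:3 serial dilutions. Extracellular Tl+ was then added and fluorescence imaged kinetically at 20–23°C. CRC, mean ± SEM, n = 3.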

Another test has as its target T2, Kir7.1-M125R (Homo sapiens, UniProt O60928, M125R).
T2 sequence (O60928 1-360 M125R): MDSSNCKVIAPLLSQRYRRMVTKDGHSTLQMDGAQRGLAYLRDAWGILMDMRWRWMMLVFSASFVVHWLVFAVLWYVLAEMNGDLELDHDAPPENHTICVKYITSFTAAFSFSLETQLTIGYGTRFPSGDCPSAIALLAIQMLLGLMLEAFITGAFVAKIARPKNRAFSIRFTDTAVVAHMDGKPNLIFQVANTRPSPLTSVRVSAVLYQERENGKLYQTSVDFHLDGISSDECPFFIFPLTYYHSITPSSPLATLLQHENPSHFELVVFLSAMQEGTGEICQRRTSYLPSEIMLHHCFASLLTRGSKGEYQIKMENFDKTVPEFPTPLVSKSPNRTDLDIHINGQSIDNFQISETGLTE
As to the kind of experiment: Tl+ flux assay, polyclonal Kir7.1-M125R T-REx-HEK-293 cells. Type of test: cell-based.

The subject of a further test is Kir1.1. The following applies: read-out: Kir1.1 inhibitor potency; ref Lewis et al., [2009]; cited from earlier work.
A further test concerns Kir7.1. The following applies: read-out: IC50 Kir7.1; ref Lewis et al., [2009]; cited from earlier work.

In turn, `N=c1n(Cc2ccccc2)c2ccccc2n1CC(O)COc1cccc(Cl)c1` (centres unmarked) [Compound 18, 1-(3-benzyl-2-imino-2,3-dihydro-1H-benzo[d]imidazol-1-yl)-3-(3-chlorophenoxy)propan-2-ol] came in with an IC50 on Kir1.1 (S44D) of 11.7 ± 2.1 µM.
Turning to `N=c1n(Cc2ccccc2)c2ccccc2n1CC(O)COc1ccc(OCc2ccccc2)cc1` (centres unmarked) [Compound 11, 1-(3-benzyl-2-imino-2,3-dihydro-1H-benzo[d]imidazol-1-yl)-3-(4-(benzyloxy)phenoxy)propan-2-ol], the “activity toward Kir7.1” value at Kir7.1-M125R was “lost activity”. This compound had an IC50 against Kir1.1 (S44D) of 5.23 ± 0.59 µM.
For `COc1ccc(OCC(O)Cn2c(=N)n(Cc3ccccc3)c3ccccc32)cc1` (centres unmarked) [Compound 13, 1-(3-benzyl-2-imino-2,3-dihydro-1H-benzo[d]imidazol-1-yl)-3-(4-methoxyphenoxy)propan-2-ol], the IC50 against Kir1.1 (S44D) was found to be 12.7 ± 1.2 µM.
`N#Cc1ccc(F)c(OCC(O)Cn2c(=N)n(Cc3ccccc3)c3ccccc32)c1` (centres unmarked) [Compound 17, 3-(3-(3-benzyl-2-imino-2,3-dihydro-1H-benzo[d]imidazol-1-yl)-2-hydroxypropoxy)-4-fluorobenzonitrile]: the IC50 at Kir1.1 (S44D) was determined as 8.27 ± 0.29 µM.
Still for that read-out and setting: then `N=c1n(Cc2ccccc2)c2ccccc2n1CC(O)COc1ccc(Cc2ccccc2)cc1` (centres unmarked) [Compound 10, 1-(3-benzyl-2-imino-2,3-dihydro-1H-benzo[d]imidazol-1-yl)-3-(4-benzylphenoxy)propan-2-ol], with 6.13 ± 0.23 µM.
Consider `COc1ccccc1OCC(O)Cn1c(=N)n(Cc2ccccc2)c2ccccc21` (centres unmarked) [Compound 21, 1-(3-benzyl-2-imino-2,3-dihydro-1H-benzo[d]imidazol-1-yl)-3-(2-methoxyphenoxy)propan-2-ol], for which the IC50 at Kir1.1 (S44D) came to 19.3 ± 1.5 µM.
On the same count and under the same terms, then `N=c1n(Cc2ccccc2)c2ccccc2n1CC(O)COc1ccc(Cl)cc1Cl` (centres unmarked) [Compound 2, 1-(3-benzyl-2-imino-2,3-dihydro-1H-benzo[d]imidazol-1-yl)-3-(2,4-dichlorophenoxy)propan-2-ol], with 7.07 ± 2.3 µM.
Still for that read-out and setting: then `N=c1n(Cc2ccc(Cl)cc2)c2ccccc2n1CC(O)COc1ccc(Cl)cc1` (centres unmarked) [Compound 23, 1-(3-(4-chlorobenzyl)-2-imino-2,3-dihydro-1H-benzo[d]imidazol-1-yl)-3-(4-chlorophenoxy)propan-2-ol], with 6.53 ± 3.9 µM.
On the same count and under the same terms, then `Cc1ccccc1OCC(O)Cn1c(=N)n(Cc2ccccc2)c2ccccc21` (centres unmarked) [Compound 6, 1-(3-benzyl-2-imino-2,3-dihydro-1H-benzo[d]imidazol-1-yl)-3-(o-tolyloxy)propan-2-ol], with 11.9 ± 2.2 µM.
In the case of `O=[N+]([O-])c1ccc(CN2CCOCCOCCN(Cc3ccc([N+](=O)[O-])cc3)CCOCC2)cc1` [VU590, 7,13-bis[(4-nitrophenyl)methyl]-1,4,10-trioxa-7,13-diazacyclopentadecanedihydrochloride], the values for the IC50 in the test with Kir1.1 and in the test on Kir7.1 were ~0.3 µM and ~8 µM, respectively.
In the case of `Cc1cccc(OCC(O)Cn2c(=N)n(Cc3ccccc3)c3ccccc32)c1` (centres unmarked) [Compound 4, 1-(3-benzyl-2-imino-2,3-dihydro-1H-benzo[d]imidazol-1-yl)-3-(m-tolyloxy)propan-2-ol], the IC50 on Kir1.1 (S44D) stood at 11.2 ± 2.8 µM.
The compound `N=c1n(Cc2ccccc2)c2ccccc2n1CC(O)COc1cc(F)cc(F)c1` (centres unmarked) [Compound 7, 1-(3-benzyl-2-imino-2,3-dihydro-1H-benzo[d]imidazol-1-yl)-3-(3,5-difluorophenoxy)propan-2-ol] returned an IC50 against Kir1.1 (S44D) of 7.57 ± 2.2 µM.
On the same count and under the same terms, to `COc1cccc(Cn2c(=N)n(CC(O)COc3ccc(C)cc3)c3ccccc32)c1` (centres unmarked) [Compound 24, 1-(2-imino-3-(3-methoxybenzyl)-2,3-dihydro-1H-benzo[d]imidazol-1-yl)-3-(p-tolyloxy)propan-2-ol] belongs 13.7 ± 4.4 µM.
As to `N=c1n(Cc2ccccc2)c2ccccc2n1CC(O)CN1CCOCC1` (centres unmarked) [Compound 9, 1-(3-benzyl-2-imino-2,3-dihydro-1H-benzo[d]imidazol-1-yl)-3-morpholinopropan-2-ol], the “activity toward Kir7.1” value on Kir7.1-M125R is “lost activity”. Also, the IC50 against Kir1.1 (S44D) is > 100 µM.
As for `COc1cccc(OCC(O)Cn2c(=N)n(Cc3ccccc3)c3ccccc32)c1` (centres unmarked) [Compound 14, 1-(3-benzyl-2-imino-2,3-dihydro-1H-benzo[d]imidazol-1-yl)-3-(3-methoxyphenoxy)propan-2-ol], the IC50 on Kir1.1 (S44D) is 10.1 ± 2.9 µM.
With `N=c1n(Cc2ccccc2)c2ccccc2n1CC(O)COc1ccccc1` (centres unmarked) [Compound 5, 1-(3-benzyl-2-imino-2,3-dihydro-1H-benzo[d]imidazol-1-yl)-3-phenoxypropan-2-ol], the IC50 at Kir1.1 (S44D) is 11.7 ± 4.1 µM.
On the same count and under the same terms, then `N=c1n(Cc2ccccc2)c2ccccc2n1CC(O)COc1ccccc1Cl` (centres unmarked) [Compound 15, 1-(3-benzyl-2-imino-2,3-dihydro-1H-benzo[d]imidazol-1-yl)-3-(2-chlorophenoxy)propan-2-ol], with 8.6 ± 1.2 µM; and `Cc1cc(OCC(O)Cn2c(=N)n(Cc3ccccc3)c3ccccc32)ccc1Br` (centres unmarked) [Compound 16, 1-(3-benzyl-2-imino-2,3-dihydro-1H-benzo[d]imidazol-1-yl)-3-(4-bromo-3-methylphenoxy)propan-2-ol], with 8.53 ± 1.7 µM.
On the same count and under the same terms, then `Cc1cc(C)cc(OCC(O)Cn2c(=N)n(Cc3ccccc3)c3ccccc32)c1` (centres unmarked) [Compound 20, 1-(3-benzyl-2-imino-2,3-dihydro-1H-benzo[d]imidazol-1-yl)-3-(3,5-dimethylphenoxy)propan-2-ol], with 16 ± 2 µM; and `N#Cc1cc(F)cc(OCC(O)Cn2c(=N)n(Cc3ccccc3)c3ccccc32)c1` (centres unmarked) [Compound 19, 3-(3-(3-benzyl-2-imino-2,3-dihydro-1H-benzo[d]imidazol-1-yl)-2-hydroxypropoxy)-5-fluorobenzonitrile], with 14.3 ± 1.5 µM; and `Cc1ccc(OCC(O)Cn2c(=N)n(C)c3ccccc32)cc1` (centres unmarked) [Compound 25, 1-(2-imino-3-methyl-2,3-dihydro-1H-benzo[d]imidazol-1-yl)-3-(p-tolyloxy)propan-2-ol], with 13 ± 2.6 µM.
The same measure, in the same setting: then `Cn1c(=N)n(CC(O)COc2ccc(C(F)(F)F)cc2)c2ccccc21` (centres unmarked) [Compound 26, 1-(2-imino-3-methyl-2,3-dihydro-1H-benzo[d]imidazol-1-yl)-3-(4-(trifluoromethyl)phenoxy)propan-2-ol], with 6.97 ± 2 µM; and `N=c1n(Cc2ccccc2)c2ccccc2n1CC(O)COc1ccc(Cl)cc1` (centres unmarked) [Compound 3, 1-(3-benzyl-2-imino-2,3-dihydro-1H-benzo[d]imidazol-1-yl)-3-(4-chlorophenoxy)propan-2-ol], with 6.57 ± 3.8 µM; and `N#Cc1ccc(OCC(O)Cn2c(=N)n(Cc3ccccc3)c3ccccc32)cc1` (centres unmarked) [Compound 12, 4-(3-(3-benzyl-2-imino-2,3-dihydro-1H-benzo[d]imidazol-1-yl)-2-hydroxypropoxy)benzonitrile], with 15.7 ± 2.1 µM.
Regarding `CC(C)c1ccc(OCC(O)Cn2c(=N)n(Cc3ccccc3)c3ccccc32)cc1` (centres unmarked) [Compound 8, 1-(3-benzyl-2-imino-2,3-dihydro-1H-benzo[d]imidazol-1-yl)-3-(4-isopropylphenoxy)propan-2-ol], the IC50 at Kir1.1 (S44D) was found to be 6.77 ± 1.7 µM.
The compound `N=c1n(Cc2ccc(Cl)cc2)c2ccccc2n1CC(O)COc1ccccc1` (centres unmarked) [Compound 22, 1-(3-(4-chlorobenzyl)-2-imino-2,3-dihydro-1H-benzo[d]imidazol-1-yl)-3-phenoxypropan-2-ol] yielded an IC50 against Kir1.1 (S44D) of 14.7 ± 2.1 µM.
